# TAAR1 ag – human TAAR1 agonism; 0.99% of 360,000 active; activation, % at 3 µM; CHO RD-HGA16 TAAR1, Fluo-8 calcium fluorescence; vehicle wells 0%, saturating PEA agonist 100%; AID 624467;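 active = activation above the mean activation of all test compounds in the run plus 3 SD, cut at about 38% in these data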
#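 Benchmarks: low control DMSO, high control PEA (EC100); System: CHO RD-HGA16 cells carrying human TAAR1 plus Gα16; Detection: Fluo-8 fluorescence, 5 s baseline then 140 s kinetic read; Schedule: 17-24 h plating, Fluo-8 75 min 37 °C, 30 min RT; Read-out basis: % activation from peak over basal fluorescence ratio, DMSO-to-PEA scaled.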
# CHRM4 PAM – CHRM4 positive allosteric modulation; CHO-K1 hM4/Gqi5, Fluo-8 calcium fluorescence, ACh EC20; 0% = ACh EC20, 100% = maximal ACh; 0.4% of 360,000 active; P08173; AID 624126; activation, % at 3 µM;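 active = activation above its plate's cutoff, the mean activation of sample wells plus 3 SD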
# Target sequence (P08173 whole entry, looked up): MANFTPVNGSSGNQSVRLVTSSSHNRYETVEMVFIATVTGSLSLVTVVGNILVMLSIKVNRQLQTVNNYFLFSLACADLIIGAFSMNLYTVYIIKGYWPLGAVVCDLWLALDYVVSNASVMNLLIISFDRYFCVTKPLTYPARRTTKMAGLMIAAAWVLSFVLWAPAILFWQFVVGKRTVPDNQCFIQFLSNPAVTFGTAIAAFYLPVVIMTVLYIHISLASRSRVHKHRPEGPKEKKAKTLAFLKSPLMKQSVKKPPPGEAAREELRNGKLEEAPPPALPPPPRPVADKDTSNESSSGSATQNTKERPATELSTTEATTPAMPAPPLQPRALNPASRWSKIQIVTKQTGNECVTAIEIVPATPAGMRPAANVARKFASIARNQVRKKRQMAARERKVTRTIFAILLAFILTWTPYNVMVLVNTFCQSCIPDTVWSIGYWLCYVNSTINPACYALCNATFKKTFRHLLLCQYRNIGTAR
# CHRM4 agonist – agonists of human muscarinic M4 receptor (CHRM4). P08173. CHO-K1 hM4/Gqi5, Fluo-8 calcium fluorescence; vehicle 0%, full acetylcholine response 100%. activation, % at 3 µM. 0.14% of 360,000 active. AID 624127;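 active = activation above the run mean over all test wells plus 3 SD, cut at about 32% in these data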;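 also: peak over basal fluorescence ratio per well then scaled between controls; 0% = DMSO wells and 100% = acetylcholine at EC100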
# TAAR1 antag – antagonists of human TAAR1; inhibition, % at 3 µM; 1.5% of 360,000 active; CHO RD-HGA16 TAAR1, Fluo-8 calcium fluorescence, antagonist;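 active = inhibition above a per-plate cutoff, the mean inhibition of test compounds on that plate plus 3 SD, cut at about 49% in these data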;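 also: 0% = DMSO plus EC80 beta-PEA response and 100% = DMSO alone without agonist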
#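 Material: CHO RD-HGA16 cells bearing hTAAR1; compound dosing: one-point dosing, 3 µM nominal final; schedule: dye loading 75 min at 37 °C, then 30 min room temperature; measured by: calcium fluorescence with Fluo-8; control set: vehicle and agonist controls; replication: n of 1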
# M4 antag – CHRM4 antagonism in calcium assay. AID 624125. 0.73% of 360,000 active. CHO-hM4 cells, ACh EC80, Fluo-8 calcium fluorescence. inhibition, % at 3 µM;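 active = inhibition above its plate's cutoff, the mean inhibition of sample wells plus 3 SD, cut at about 27% in these data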;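 also: 0% = acetylcholine EC80 with DMSO and 100% = DMSO without agonist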
# nonsel antag count – counter-screen for TAAR1 antagonists: nonselective antagonists. shares compounds with TAAR1 antag. counterscreen cell line, calcium fluorescence, antagonist mode. inhibition, % at 3 µM. 77% of 2,400 active. AID 651780; in the data active = inhibition above about 22%;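 also: CHO-Ga16 host cells stimulated with ATP at an EC80 level; 0% = agonist EC80 plus vehicle and 100% = vehicle without agonist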
# TAAR1 antag conf – human TAAR1 antagonism, confirmed; shares compounds with TAAR1 antag; TAAR1-expressing cells, fluorescence antagonist read-out; inhibition, % at 3 µM; AID 651785; 40% of 2,400 active; in the data active = inhibition above about 49%;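 also: CHO-Ga16 host cells challenged with agonist PEA near its EC80; 0% = agonist at EC80 plus vehicle and 100% = vehicle with no agonist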
# Ga16 ag counter – counter-screen for TAAR1 antagonists: nonselective Ga16 agonists. 18% of 2,400 active. shares compounds with TAAR1 antag. Ga16-expressing cells, calcium fluorescence, agonist counterscreen. activation, % at 3 µM; in the data active = activation above about 12%;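 also: 0% = vehicle wells and 100% = saturating stimulus response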
# TAAR1 ag counter – TAAR1 agonism, antagonist counter-screen; shares compounds with TAAR1 antag; hTAAR1 cell line, fluorescence activation, agonist mode; activation, % at 3 µM; 2% of 2,400 active; in the data active = activation above about 37%;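 also: CHO cells stably expressing TAAR1 with calcium dye readout; 0% = DMSO vehicle and 100% = full agonist response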
# The depositor's hits bear a star; . = no result shown; ! = not confirmed by another sample. Rows were chosen to be rich in hits. Some 3% of all compounds tested hit in one or more screens of this group.
SMILES,TAAR1 ag,CHRM4 PAM,CHRM4 agonist,TAAR1 antag,M4 antag,nonsel antag count,TAAR1 antag conf,Ga16 ag counter,TAAR1 ag counter
CN(C)S(=O)(=O)c1cccc(C(=O)OCC(=O)c2ccc3c(c2)NC(=O)CO3)c1,34,-11,25,66*,9,28*,47,13*,12
Cc1ccc(S(=O)(=O)N(C)CC(=O)OCC(=O)c2ccc3c(c2)NC(=O)CO3)cc1,-1,-2,15,102*,-10,26*,28,10,4
CCOC(=O)C1=CCN(S(=O)(=O)c2ccccc2Cl)C1c1ccc(C)cc1 (stereo unspecified),7,-13,1,9,-6,.,.,.,.
CC(C)(C)c1ccc(CC(=O)N2CCC2(C)C(=O)NCc2cccc3ccccc23)cc1 (stereo unspecified),6,0,3,2,-14,.,.,.,.
CC1Cc2ccccc2N1C(=O)c1cc2c(=O)n3ccccc3nc2n1C (stereo unspecified),17,-8,13,56*,-12,27*,49*,12*,18
Cc1ccc(S(=O)(=O)N2C3CCCCC3O[C@H]2CC(=O)OCc2ccccc2)cc1 (stereo partly specified),1,-5,7,-17,1,.,.,.,.
Cc1c(/C=N/NC(=O)c2ccccc2O)c2ccccn2c1C(=O)c1ccc(F)cc1,13,-3,8,93*,-4,48*,94*,12*,10
CC(=O)c1ccc(OCCCC(=O)Nc2nnc(C3CC3)s2)cc1,1,2,0,10,-7,.,.,.,.
O=C1c2ccccc2C(=O)N1CCC#Cc1ccc2cc(CCCO)oc(=O)c2c1,19,-5,14,69*,0,61*,75*,24*,36
CC(C)[C@@H](C(=O)OCC(=O)Nc1ccc2c(c1)OCO2)N1C(=O)c2ccccc2C1=O,23,-2,7,15,-7,.,.,.,.
COC(=O)[C@]12C[C@H](CC(=O)N3CCCCC3)C(=O)N(Cc3ccccc3)C1=C[C@H](C(C)C)O[C@@H]2C1CC1,-2,.,.,-37,.,.,.,.,.
CC1(C(=O)Nc2ccc3c(c2)OCO3)Cc2c(-c3cccc(C(N)=O)c3)ccnc2O1 (stereo unspecified),3,3,1,-33,-11,.,.,.,.
O=C(CSc1ncnc2c1nnn2-c1ccc(F)cc1)NCc1ccco1,37,-8,7,64*,-3,14,9,5,-2
COC(=O)c1ccc(S(=O)(=O)N(Cc2ccccc2)Cc2ccccc2)n1C,0,-22,0,102*,3,12,10,0,-2
CCc1ccc(OCCNC(=O)c2ccccc2SCc2ccccc2)cc1,8,-4,6,61*,7,25*,40,4,2
O=C(c1ccc(CS(=O)Cc2ccc(Cl)cc2)o1)N1CCN(c2ccc(F)cc2)CC1 (stereo unspecified),24,-4,7,72*,-17,15,11,4,5
COc1ccc(Cl)cc1NC(=O)CN(C)C(=O)c1cc(-c2ccncc2)nc2ccccc12,19,-14,33*,74*,13,42*,53*,15*,14
Cc1c(/C=N/NC(=O)c2ccc(O)cc2)c2ccccn2c1C(=O)c1ccc(F)cc1,0,-4,3,36,3,.,.,.,.
COC(=O)c1cc(Nc2cc(C)c3c(O)cccc3n2)cc(C(=O)OC)c1,9,-15,7,63*,2,24*,37,5,15
COc1ccc(Cl)cc1NC(=O)CN(C)C(=O)c1ccc2c(c1)CC(c1ccccc1)OC2=O (stereo unspecified),22,-11,17,65*,15,33*,53*,12*,14
CC12CCC3C(CCC4CC(O)CCC43C)C1CC(O)C2 (stereo unspecified),20,-6,17,79*,-1,35*,56*,12*,10
COc1ccc(C2CC(=O)C(c3cccc(F)c3)=CN2Cc2ccccc2)cc1 (stereo unspecified),1,.,.,23,.,.,.,.,.
Cc1ccccc1Nc1nc(N)nc(COC(=O)c2cccc(S(=O)(=O)N(C)C)c2)n1,13,-3,10,7,1,.,.,.,.
Cc1cc(C)nc(/N=C(\N)Nc2ccc(S(=O)(=O)O)cc2)n1,13,-1,1,5,9,.,.,.,.
O=C(NCCO)c1ccc(-c2ccc3nncn3c2)cc1,1,8,0,-10,4,.,.,.,.
SMILES,TAAR1 ag,CHRM4 PAM,CHRM4 agonist,TAAR1 antag,M4 antag,nonsel antag count,TAAR1 antag conf,Ga16 ag counter,TAAR1 ag counter
CCCCNc1c(-c2ccc(-c3cccc(Cl)c3)cc2)nc2ccccn12,6,-15,5,65*!,9,31*,27,19*,14
COc1ccc(/C=N/NC(=O)c2ccoc2C)cc1O,-1,32*,3,-9,9,.,.,.,.
O=C(/C=C/c1ccccc1)Nc1cccc(C(=O)NCCCc2ccccc2)c1,12,-4,11,77*,-2,35*,50*,8,7
O=C(NCCCN1CCOCC1)c1ccccc1N1C(=O)[C@@H]2Cc3c([nH]c4ccccc34)C(c3ccc(F)cc3)N2C1=O (stereo partly specified),12,-10,12,73*,12,26*,41,6,7
O=C(/C=C/c1ccccc1)Nc1ccc2c(c1)C(=O)NC2=O,19,-5,22,59*,-25,24*,47,14*,29
CCNC(=O)N1CCN(c2ccc(N3CCN(Cc4ccccc4)[C@H](C)C3)c(C)c2)[C@H](C)C1,3,.,.,-20,.,.,.,.,.
COc1ccc(-c2csc(NC(=O)c3ccccc3NS(=O)(=O)c3ccc(F)c(F)c3)n2)cc1,2,-22,13,55*,12,60*,71*,10,4
CN1CCN(C(=O)c2ccc3c(c2)N(C)C(=O)/C(=C/c2cccc(Cl)c2)S3)CC1,4,-2,6,3,3,.,.,.,.
Cc1c(C(=O)N2CCN(c3ccccc3)CC2)oc2c1C(=O)CC(C)(C)C2,11,-10,19,67*,2,30*,53*,8,7
COC(=O)C1=C(C)N(C)C(=NCc2ccccc2)NC1c1cccc(Cl)c1 (stereo unspecified),6,.,.,33,.,.,.,.,.

# Source: PubChem
